Experimental data taken from ChEMBL document CHEMBL1137462, “Indoloxypropanolamine analogues as 5-HT(1A) receptor antagonists” (Bioorg Med Chem Lett, 2007).

How the values were obtained:
[1] = target: T1, 5-hydroxytryptamine receptor 1A (Homo sapiens, UniProt P08908); assay: Antagonist activity at human 5HT1A expressed in mouse LM(tK-) cells assessed as inhibition of 5-HT-stimulated [35S]GTP-gamma-S binding; format: functional, cell-based
T1 sequence (P08908 whole entry): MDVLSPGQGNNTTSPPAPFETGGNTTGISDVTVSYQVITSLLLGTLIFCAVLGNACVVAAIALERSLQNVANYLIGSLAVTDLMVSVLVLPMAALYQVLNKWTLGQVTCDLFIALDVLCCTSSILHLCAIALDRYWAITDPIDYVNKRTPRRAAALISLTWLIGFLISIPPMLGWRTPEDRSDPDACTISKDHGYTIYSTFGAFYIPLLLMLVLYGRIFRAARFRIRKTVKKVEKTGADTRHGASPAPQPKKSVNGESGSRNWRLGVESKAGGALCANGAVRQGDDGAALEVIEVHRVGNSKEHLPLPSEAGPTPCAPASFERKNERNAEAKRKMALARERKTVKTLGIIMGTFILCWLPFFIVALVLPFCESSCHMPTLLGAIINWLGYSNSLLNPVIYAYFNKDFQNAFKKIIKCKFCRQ
Procedure, shortened: (§1)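 [35S]GTPγS binding in mouse LM(tk−) cells expressing the human 5-HT1A receptor, with binding stimulated by 300 nM 5-HT. Ki was calculated from inhibition of that stimulation. Maximal inhibition was expressed as a percentage of the stimulation produced by a maximal 5-HT concentration. Where Ki could not be obtained, inhibition was read at the highest accurately testable compound concentration.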

[2] = target: T1, 5-hydroxytryptamine receptor 1A; assay: Displacement of [3H]DPAT from human 5HT1A receptor
Procedure, shortened: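 Radioligand binding in vitro using cell lines expressing the human 5-HT1A receptor. Values are mean ± SEM of at least three determinations.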

[3] = target: T2, 5-hydroxytryptamine receptor 1A (Homo sapiens) (UniProt P08908); assay: Antagonist activity at human 5HT1A expressed in mouse LM(tK-) cells assessed as maximal inhibition of 5-HT-stimulated [35S]GTPgammaS binding; format: functional, cell-based; set-up: scale not given: the % may be the effect or the level left
T2 sequence (whole entry): T1 sequence (P08908 whole entry)

[4] = target: T1, 5-hydroxytryptamine receptor 1A; assay: Antagonist activity at human 5HT1A expressed in mouse LM(tK-) cells assessed as 5-HT-stimulated [35S]GTPgammaS binding; format: functional, cell-based; procedure, shortened: as §1
[5] = target: T2, 5-hydroxytryptamine receptor 1A (Homo sapiens); assay: Antagonist activity at human 5HT1A expressed in mouse LM(tK-) cells assessed as maximal 5-HT-stimulated [35S]GTPgammaS binding relative to 5HT; format: functional, cell-based
[6] = target: Beta-1 adrenergic receptor (Homo sapiens, UniProt P08588); assay: Binding affinity at human adrenergic beta-1 receptor
Chain of Beta-1 adrenergic receptor (P08588 whole entry): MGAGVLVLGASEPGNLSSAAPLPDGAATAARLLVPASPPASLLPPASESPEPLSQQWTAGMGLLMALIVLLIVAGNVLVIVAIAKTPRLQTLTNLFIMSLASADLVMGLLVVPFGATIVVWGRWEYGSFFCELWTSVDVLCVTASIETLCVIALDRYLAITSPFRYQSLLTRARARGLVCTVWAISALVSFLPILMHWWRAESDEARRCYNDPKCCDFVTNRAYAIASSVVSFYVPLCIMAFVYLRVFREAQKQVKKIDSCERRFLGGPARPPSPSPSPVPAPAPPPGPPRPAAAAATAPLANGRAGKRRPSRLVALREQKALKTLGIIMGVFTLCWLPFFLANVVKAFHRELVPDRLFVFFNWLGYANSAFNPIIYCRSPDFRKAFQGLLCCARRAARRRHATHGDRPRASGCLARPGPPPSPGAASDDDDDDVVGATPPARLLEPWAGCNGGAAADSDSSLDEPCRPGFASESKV

[7] = target: Beta-2 adrenergic receptor (Homo sapiens, UniProt P07550); assay: Binding affinity at human adrenergic beta2 receptor
Chain of Beta-2 adrenergic receptor (P07550 whole entry): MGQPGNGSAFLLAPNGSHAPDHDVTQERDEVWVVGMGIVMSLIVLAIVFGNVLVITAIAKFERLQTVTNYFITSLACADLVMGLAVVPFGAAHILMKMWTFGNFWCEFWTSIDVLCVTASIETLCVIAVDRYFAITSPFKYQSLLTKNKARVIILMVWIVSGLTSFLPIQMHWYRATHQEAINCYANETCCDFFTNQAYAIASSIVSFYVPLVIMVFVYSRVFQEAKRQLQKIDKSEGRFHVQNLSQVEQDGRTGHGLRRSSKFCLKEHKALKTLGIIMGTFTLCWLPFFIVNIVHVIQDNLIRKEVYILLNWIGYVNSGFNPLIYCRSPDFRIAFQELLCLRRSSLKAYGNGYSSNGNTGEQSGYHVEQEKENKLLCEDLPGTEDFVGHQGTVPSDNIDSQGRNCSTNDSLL

Rattus norvegicus [8] = assay: Blockade of 8-OH-DPAT-induced increase in serum corticosterone level in Spargue-Dawley rat at 0.03 mg/kg, sc; format: functional; conditions: route subcutaneous
Procedure, shortened: (§2)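 Male Sprague–Dawley rats received compound sc at 0.03–1.0 mg/kg, 15 min before 0.3 mg/kg sc 8-OH-DPAT. Rats were killed 1 h after the agonist. Serum corticosterone was measured with a 3H-corticosterone kit. Results are mean and standard error, n = 5 rats per group, with percent antagonism of the 8-OH-DPAT-induced rise.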

Rattus norvegicus [9] = assay: Blockade of 8-OH-DPAT-induced increase in serum corticosterone level in Spargue-Dawley rat at 0.1 mg/kg, sc; format: functional; conditions: route subcutaneous; procedure, shortened: as §2
Rattus norvegicus [10] = assay: Blockade of 8-OH-DPAT-induced increase in serum corticosterone level in Spargue-Dawley rat at 0.3 mg/kg, sc; format: functional; conditions: route subcutaneous; procedure, shortened: as §2
Rattus norvegicus [11] = assay: Blockade of 8-OH-DPAT-induced increase in serum corticosterone level in male Spargue-Dawley rat at 1.0 mg/kg, sc; format: functional; conditions: route subcutaneous; procedure, shortened: as §2
Rattus norvegicus [12] = assay: Blockade of 8-OH-DPAT-induced increase in serum corticosterone level in sc dosed Spargue-Dawley rat; format: functional; procedure, shortened: as §2
[13] = target: T2, 5-hydroxytryptamine receptor 1A (Homo sapiens); assay: Antagonist activity at human 5HT1A expressed in mouse LM(tK-) cells assessed as inhibition of 5-HT-stimulated [35S]GTP-gamma-S binding at 10 uM; format: functional, cell-based; set-up: scale not given: the % may be the effect or the level left
Procedure, shortened: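 Human 5-HT1A receptor expressed in mouse LM(tk-) cells. [35S]GTPγS binding was stimulated with 300 nM 5-HT, and inhibition was measured at a single compound concentration, the highest that could be accurately tested.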

| SMILES | Ki [1] [nM] | Ki [2] [nM] | Activity [3] [%] | further results |
| --- | --- | --- | --- | --- |
| OC(CNC12CC3CC(CC(C3)C1)C2)COc1cccc2[nH]ccc12 (configuration not stated) | 7.84 | 9.29 | 6.56 |  |
| OC(CNC12CC3CC(CC(C3)C1)C2)COc1ccc2[nH]ccc2c1 (configuration not stated) |  | 833 |  |  |
| O[C@H](CNC1CCCCC1)COc1cccc2[nH]ccc12 | 50.8 | 26.1 | 8.87 |  |
| OC(CCOc1cccc2[nH]ccc12)CNC12CC3CC(CC(C3)C1)C2 (configuration not stated) |  | 551 |  |  |
| CC(C)NCC(O)COc1cccc2[nH]ccc12 (configuration not stated) |  |  | 9.76 |  |
| OC(CCNC1CCCCC1)COc1cccc2[nH]ccc12 (configuration not stated) |  | 125 |  | EC50 [4]: 394 nM; Emax [5]: 45.6% |
| O[C@@H](CNC12CC3CC(CC(C3)C1)C2)COc1cccc2[nH]ccc12 | 4.65 | 3.89 | 6.38 | Ki [6]: 7.92 nM; Ki [7]: 6.63 nM |
| O[C@@H](CNC1CCCCC1)COc1cccc2[nH]ccc12 | 6.68 | 1.33 | 7.52 | Ki [6]: 2.37 nM; Activity (Rattus norvegicus [8]): 13%; Activity (Rattus norvegicus [9]): 26%; Activity (Rattus norvegicus [10]): 53%; Activity (Rattus norvegicus [11]): 92%; Ki [7]: 3.75 nM; ED50 (Rattus norvegicus [12]): 2.5 mg/kg |
| O[C@H](CNC12CC3CC(CC(C3)C1)C2)COc1cccc2[nH]ccc12 | 29.9 | 18.3 | 3.15 |  |
| c1cc(OCCCNC2CCCCC2)c2cc[nH]c2c1 |  | 78.4 |  | Activity [13]: 31.3% |
| O[C@@H](CNC1C2CC3CC(C2)CC1C3)COc1cccc2[nH]ccc12 (some centres not stated) | 24 | 11.2 | 8.75 |  |
| OC(CNC1CCCCCC1)COc1cccc2[nH]ccc12 (configuration not stated) | 11.3 | 6.82 | 8.9 |  |
| OC(CCNC12CC3CC(CC(C3)C1)C2)COc1cccc2[nH]ccc12 (configuration not stated) |  | 76.1 |  | EC50 [4]: 854 nM; Emax [5]: 51.8% |
| OC(CCOc1cccc2[nH]ccc12)CNC1CCCCC1 (configuration not stated) |  | 872 |  |  |
| COC(CNC12CC3CC(CC(C3)C1)C2)COc1cccc2[nH]ccc12 (configuration not stated) |  | 32 |  | Activity [13]: 28.9% |
| COC(CNC1CCCCC1)COc1cccc2[nH]ccc12 (configuration not stated) |  | 40.6 |  | Activity [13]: 36.2% |
| CCC(CC)NCC(O)COc1cccc2[nH]ccc12 (configuration not stated) | 49.8 | 28.6 | 4.74 |  |
| c1cc(OCCCNC2CCCC2)c2cc[nH]c2c1 | 233 | 94.3 | 24.8 |  |
| CC(C)NCC(O)CCOc1cccc2[nH]ccc12 (configuration not stated) |  | 1770 |  |  |
| OC(CNC1CCCCC1)COc1ccc2[nH]ccc2c1 (configuration not stated) |  | > 3000 |  |  |
| OC(CNC1CCCCC1)COc1cccc2[nH]ccc12 (configuration not stated) | 9.83 | 3.58 | 9.88 |  |
| OC(CNC1CCCC1)COc1cccc2[nH]ccc12 (configuration not stated) | 35.5 | 10.6 | 11.8 |  |
| C[C@](O)(CNC12CC3CC(CC(C3)C1)C2)COc1cccc2[nH]ccc12 |  | 868 |  |  |
| C[C@](O)(CNC1CCCCC1)COc1cccc2[nH]ccc12 |  | 1450 |  |  |
